Assays:
[1] = target: Cyclin-T1/Cyclin-dependent-like kinase 5 (Homo sapiens, UniProt O60563+Q00535); experiment: Inhibition of CDK5/cyclinT assessed as amount of ATP released by luciferase activity based PKLight assay; format: protein-complex assay
[2] = target: Insulin receptor-related protein (Homo sapiens, UniProt P14616); experiment: Inhibition of IRR at 0.1 uM
[3] = test system: Mus musculus; experiment: AUC (0 to infinity) in mouse at 10 mg/kg, po; format: ADME, organism-based, Plasma; set-up: time infinity, dose 10 mg/kg, route oral; conditions: in vivo
Summary of the method: (§1)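 Mice given 10 mg/kg by the ip, iv or oral route. Plasma levels were measured at 8 time points, with 3 animals per route for po and iv. Parameters came from a noncompartmental model. AUCINF was extrapolated to infinity, and bioavailability was calculated from AUCINF. The terminal slope used 3 points.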

[4] = test system: SK-OV-3; experiment: Antiproliferative activity against human SKOV3 cells after 72 hrs by sulforhodamine B assay; format: functional; conditions: SK-OV-3, 72 h
Summary of the method: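 Cell lines were grown in DMEM with 10% FCS and treated with increasing concentrations for 72 h. Growth was read by sulforhodamine B staining and GI50 was derived. Values are means of at least three replicates with SD.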

[5] = Metabolic stability in mouse liver microsomes as compound remaining at 1 uM; format: ADME, Microsome; conditions: read-out: Stability
Summary of the method: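 Liver microsomes, test compound at 1 μM with NADP 1 mM, G6P 5 mM and G6PDHase 1 U/mL, in 0.6% methanol and 0.6% acetonitrile. Incubated 0 and 60 min at 37 °C. Reported as percent parent remaining, mean (range), n=2.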

[6] = target: Mitogen-activated protein kinase 8 (Homo sapiens) (UniProt P45983); experiment: Inhibition of JNK1 assessed as residual enzyme activity at 10 uM
Mitogen-activated protein kinase 8 (Homo sapiens), sequence (P45983 whole entry): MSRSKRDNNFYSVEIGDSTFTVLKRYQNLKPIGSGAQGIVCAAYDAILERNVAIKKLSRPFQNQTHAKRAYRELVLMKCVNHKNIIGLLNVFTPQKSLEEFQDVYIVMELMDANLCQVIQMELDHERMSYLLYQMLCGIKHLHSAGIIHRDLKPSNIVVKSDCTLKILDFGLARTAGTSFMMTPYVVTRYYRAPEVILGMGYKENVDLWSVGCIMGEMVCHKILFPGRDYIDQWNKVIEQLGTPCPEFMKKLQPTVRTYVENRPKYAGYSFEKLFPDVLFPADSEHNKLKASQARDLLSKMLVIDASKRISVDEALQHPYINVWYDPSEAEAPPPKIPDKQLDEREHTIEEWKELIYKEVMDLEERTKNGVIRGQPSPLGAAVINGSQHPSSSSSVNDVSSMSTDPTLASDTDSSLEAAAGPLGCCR

[7] = AUC (0 to last) in mouse at 10 mg/kg, po; format: ADME, organism-based; set-up: dose 10 mg/kg, route oral, time 0 - last; conditions: plasma; summary of the method: as §1
[8] = target: Serine/threonine-protein kinase PLK1 (Homo sapiens) (UniProt P53350); experiment: Inhibition of okadaic acid-activated PLK1 assessed as residual enzyme activity at 10 uM
Serine/threonine-protein kinase PLK1 (Homo sapiens), sequence (P53350 whole entry): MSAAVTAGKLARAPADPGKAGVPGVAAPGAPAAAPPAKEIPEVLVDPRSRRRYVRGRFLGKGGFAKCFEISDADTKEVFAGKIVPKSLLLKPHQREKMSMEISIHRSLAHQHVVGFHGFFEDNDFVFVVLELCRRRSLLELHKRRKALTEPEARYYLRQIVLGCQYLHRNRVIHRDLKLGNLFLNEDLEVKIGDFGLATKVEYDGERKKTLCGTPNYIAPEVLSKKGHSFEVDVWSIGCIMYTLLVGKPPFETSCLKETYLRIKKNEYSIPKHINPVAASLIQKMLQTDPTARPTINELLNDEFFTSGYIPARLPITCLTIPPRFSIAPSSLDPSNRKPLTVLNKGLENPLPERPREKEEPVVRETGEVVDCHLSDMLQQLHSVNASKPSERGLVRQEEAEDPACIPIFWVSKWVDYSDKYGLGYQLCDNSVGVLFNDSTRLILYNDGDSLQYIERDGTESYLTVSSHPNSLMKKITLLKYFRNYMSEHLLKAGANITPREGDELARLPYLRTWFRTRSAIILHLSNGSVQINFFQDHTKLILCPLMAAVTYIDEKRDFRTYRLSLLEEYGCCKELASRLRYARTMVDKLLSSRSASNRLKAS

[9] = test system: Mus musculus; experiment: Inhibition of cyclin-dependent kinase substrate RB phosphorylation at Ser807/811 in HCT116 xenografted nude BALB/c mouse at 25 mg/kg/day, po measured after 14 days by immunostaining and […] relative to control; format: organism-based; set-up: route oral; conditions: in vivo, 336 h
Summary of the method: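 HCT116 cells (5 × 10^6) were injected subcutaneously into the flank of female nu/nu-BALB/c nude mice. Mice were randomized at 100-200 mm3 and dosed daily by oral gavage for 14 days (vehicle 28% PEG300/5% dimethylacetamide/10% HPB cyclodextrin in water). Tumors were formalin-fixed and paraffin-embedded for Rb pSer807/811 or pThr821 immunohistochemistry (citrate pH 6.0 microwave retrieval), scoring >1000 cells per section. Student's t test.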

[10] = target: Cyclin-dependent kinase 1/cyclin B1 (Homo sapiens, UniProt P06493); experiment: Inhibition of CDK1/cyclinB1 assessed as amount of ATP released by luciferase activity based PKLight assay; format: protein-complex assay
[11] = target: Tyrosine-protein kinase CSK (Homo sapiens) (UniProt P41240); experiment: Inhibition of CSK assessed as residual enzyme activity at 10 uM
Tyrosine-protein kinase CSK (Homo sapiens), sequence (P41240 2-450 limits assumed): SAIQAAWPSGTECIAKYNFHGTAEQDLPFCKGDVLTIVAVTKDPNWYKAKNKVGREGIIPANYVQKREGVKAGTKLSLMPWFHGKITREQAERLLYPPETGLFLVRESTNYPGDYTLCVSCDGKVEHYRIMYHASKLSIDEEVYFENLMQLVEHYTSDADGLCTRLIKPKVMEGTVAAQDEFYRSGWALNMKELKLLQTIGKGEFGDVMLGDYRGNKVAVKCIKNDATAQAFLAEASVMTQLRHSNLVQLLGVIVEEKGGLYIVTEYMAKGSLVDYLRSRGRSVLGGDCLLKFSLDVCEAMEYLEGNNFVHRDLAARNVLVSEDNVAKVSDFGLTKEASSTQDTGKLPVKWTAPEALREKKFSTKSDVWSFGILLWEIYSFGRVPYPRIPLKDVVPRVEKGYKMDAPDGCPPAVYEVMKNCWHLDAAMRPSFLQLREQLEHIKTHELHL

[12] = target: Mitogen-activated protein kinase 15 (Homo sapiens, UniProt Q8TD08); experiment: Inhibition of ERK8
Mitogen-activated protein kinase 15, sequence (Q8TD08 whole entry): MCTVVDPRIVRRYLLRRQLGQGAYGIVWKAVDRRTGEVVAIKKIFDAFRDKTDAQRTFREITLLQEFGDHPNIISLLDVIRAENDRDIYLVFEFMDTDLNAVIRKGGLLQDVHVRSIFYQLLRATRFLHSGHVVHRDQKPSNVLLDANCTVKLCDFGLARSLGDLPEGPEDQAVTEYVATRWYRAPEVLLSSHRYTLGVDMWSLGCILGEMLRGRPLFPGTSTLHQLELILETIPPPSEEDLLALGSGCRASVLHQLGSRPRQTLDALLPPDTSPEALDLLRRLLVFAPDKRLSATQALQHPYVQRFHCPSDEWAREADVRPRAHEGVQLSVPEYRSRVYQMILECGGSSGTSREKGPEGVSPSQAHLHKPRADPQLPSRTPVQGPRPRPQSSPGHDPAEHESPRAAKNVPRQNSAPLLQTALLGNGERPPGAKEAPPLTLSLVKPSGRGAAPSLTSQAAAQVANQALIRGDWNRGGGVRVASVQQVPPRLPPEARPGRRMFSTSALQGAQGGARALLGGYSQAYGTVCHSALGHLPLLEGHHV

Insulin receptor-related protein, sequence (P14616 27-742 limits assumed): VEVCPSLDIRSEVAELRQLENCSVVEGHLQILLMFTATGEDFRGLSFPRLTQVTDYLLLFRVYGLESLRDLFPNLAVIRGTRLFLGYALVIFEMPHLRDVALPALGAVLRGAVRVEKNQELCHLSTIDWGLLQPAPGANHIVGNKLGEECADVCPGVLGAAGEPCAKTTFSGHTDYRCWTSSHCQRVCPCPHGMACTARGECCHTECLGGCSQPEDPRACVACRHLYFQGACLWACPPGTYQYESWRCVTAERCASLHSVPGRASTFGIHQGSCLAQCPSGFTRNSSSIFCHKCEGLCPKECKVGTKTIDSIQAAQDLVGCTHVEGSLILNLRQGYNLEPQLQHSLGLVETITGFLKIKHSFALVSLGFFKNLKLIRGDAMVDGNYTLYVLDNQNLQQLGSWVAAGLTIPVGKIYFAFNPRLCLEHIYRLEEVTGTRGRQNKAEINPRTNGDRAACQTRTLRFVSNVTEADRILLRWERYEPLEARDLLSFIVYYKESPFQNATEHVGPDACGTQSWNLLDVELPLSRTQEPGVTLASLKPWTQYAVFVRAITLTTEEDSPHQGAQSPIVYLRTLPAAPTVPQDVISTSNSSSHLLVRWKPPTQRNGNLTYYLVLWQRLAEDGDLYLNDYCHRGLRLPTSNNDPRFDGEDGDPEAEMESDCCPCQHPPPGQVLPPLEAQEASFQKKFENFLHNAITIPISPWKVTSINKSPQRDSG
Insulin receptor-related protein, sequence (P14616 747-1297 limits assumed): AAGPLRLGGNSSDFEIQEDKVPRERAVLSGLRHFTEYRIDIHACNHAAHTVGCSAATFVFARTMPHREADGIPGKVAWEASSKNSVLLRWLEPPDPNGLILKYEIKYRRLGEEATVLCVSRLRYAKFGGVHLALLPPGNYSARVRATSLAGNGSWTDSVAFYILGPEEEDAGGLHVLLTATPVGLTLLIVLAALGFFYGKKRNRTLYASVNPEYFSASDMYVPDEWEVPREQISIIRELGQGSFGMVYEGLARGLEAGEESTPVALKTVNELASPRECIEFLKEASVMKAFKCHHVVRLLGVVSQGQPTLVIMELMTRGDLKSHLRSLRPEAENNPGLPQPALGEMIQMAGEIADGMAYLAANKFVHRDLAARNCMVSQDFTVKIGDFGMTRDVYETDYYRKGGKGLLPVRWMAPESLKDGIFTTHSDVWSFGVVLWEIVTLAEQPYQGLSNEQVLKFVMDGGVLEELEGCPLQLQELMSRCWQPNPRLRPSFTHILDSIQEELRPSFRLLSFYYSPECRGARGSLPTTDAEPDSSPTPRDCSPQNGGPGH
Cyclin-T1/Cyclin-dependent-like kinase 5, sequence (Q00535 whole entry): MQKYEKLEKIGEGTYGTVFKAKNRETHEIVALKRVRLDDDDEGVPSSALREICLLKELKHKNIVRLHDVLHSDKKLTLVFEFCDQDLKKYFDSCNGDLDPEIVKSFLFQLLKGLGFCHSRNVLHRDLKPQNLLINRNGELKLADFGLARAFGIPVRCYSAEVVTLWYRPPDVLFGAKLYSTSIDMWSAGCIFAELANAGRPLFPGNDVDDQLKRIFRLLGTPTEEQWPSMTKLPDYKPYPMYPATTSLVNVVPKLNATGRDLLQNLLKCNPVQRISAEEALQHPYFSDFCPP
Cyclin-T1/Cyclin-dependent-like kinase 5, sequence (O60563 whole entry): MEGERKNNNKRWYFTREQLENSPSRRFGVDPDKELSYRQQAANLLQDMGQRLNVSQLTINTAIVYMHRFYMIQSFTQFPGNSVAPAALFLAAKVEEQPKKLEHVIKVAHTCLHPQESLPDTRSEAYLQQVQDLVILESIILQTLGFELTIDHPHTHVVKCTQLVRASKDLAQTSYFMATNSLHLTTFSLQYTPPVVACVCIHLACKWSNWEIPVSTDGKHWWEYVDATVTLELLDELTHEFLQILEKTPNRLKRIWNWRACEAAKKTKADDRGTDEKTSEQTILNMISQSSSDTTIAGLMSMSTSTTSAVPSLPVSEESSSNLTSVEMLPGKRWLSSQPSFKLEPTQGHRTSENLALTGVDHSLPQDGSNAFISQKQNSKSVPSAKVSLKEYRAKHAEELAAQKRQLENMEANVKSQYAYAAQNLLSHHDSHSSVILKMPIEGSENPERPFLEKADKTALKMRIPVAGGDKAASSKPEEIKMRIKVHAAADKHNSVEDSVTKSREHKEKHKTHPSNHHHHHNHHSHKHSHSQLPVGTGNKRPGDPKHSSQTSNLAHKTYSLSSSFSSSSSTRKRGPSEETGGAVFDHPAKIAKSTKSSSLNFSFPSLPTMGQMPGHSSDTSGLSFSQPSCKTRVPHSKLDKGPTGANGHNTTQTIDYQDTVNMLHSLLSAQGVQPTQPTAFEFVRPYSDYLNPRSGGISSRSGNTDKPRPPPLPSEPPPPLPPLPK

Compound `CC(C)c1cnn2c(NCc3ccccc3)cc(N[C@@H](CO)[C@H](O)CO)nc12` has an IC50 [1] of 30 nM, an inhibition [2] of less than 50% and an AUC [3] of 32100 ng·h/mL. For the same compound, the GI50 [4] was 300 nM, the remaining at 1 µM [5] was 29% and the Activity [6] was 93%. For the same compound, the AUC(0-t) [7] was 32000 ng·h/mL, the Activity [8] was 97% and the “inhibition (INH)” value [9] was “Active”. It also gave an IC50 [10] of 33 nM, an Activity [11] of 77% and an IC50 [12] of 330 nM.
